Rows were chosen to be rich in hits. Some 4% of all compounds tested hit in one or more screens of this group.
H9c2 protect: cardioprotection against H2O2-induced cell death, primary screen, uHTS, H9c2 cells, ATPLite luminescence; H9c2 cardiomyocytes, H2O2 injury protection, 2 h; protection from H2O2 cell death, % at 20 µM; actives 0.63% (n = 360,000); AID 588492, 2011;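 active means compounds giving at least 50% protection of heart cells from peroxide-induced death in the single-dose screen, raw or plate-pattern-corrected value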;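 further: 0% = DMSO wells with peroxide and 100% = DMSO wells without peroxide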
iPSC survival up: enhancers of single-cell hiPSC survival, primary screen, ATPlite luminescence; 100% = ROCK inhibitor wells, 0% = DMSO; survival enhancement, % at 20 µM; actives 0.044% (n = 360,000); AID 602274, 2012; in the data active means survival enhancement above about 18%;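 further: cells exposed to compounds for 16 hours before the ATP read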
Arr AP2 block: inhibitors of beta-arrestin/AP2 binding, primary screen, biochemical, GPCR trafficking, flow cytometry; beta-arrestin 1 C-terminal peptide binding to AP2 beta2-adaptin appendage (human); FITC-arrestin peptide / GST-AP2 beads; AP2 beta2 appendage carries R879A mutation; inhibition, % at 10 µM; actives 0.31% (n = 340,000); AID 504490, 2011;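 active means inhibition above a set limit, near 3 SD of compounds lacking own fluorescence, cut at about 54% in these data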;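 further: plate controls were DMSO wells for no effect and 5 µM unlabelled arrestin peptide for full effect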
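Material – GST-tagged AP2 beta2-adaptin appendage (R879A) on 4 µm glutathione beads · Probe or stimulus – fluorescein-tagged arrestin peptide at 50 nM final · Timing – 12 min plus 1 h, RT · Detection – bead flow cytometry, FITC channel · Read-out basis – inhibition as reduced fluorescein signal on beads, percent · Medium – PBS plus Tween 20 (0.05%) and BSA (0.1%)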
SENP1 FRET inh: human SENP1 catalytic domain inhibitors, primary screen, biochemical, FRET, uHTS. Sentrin-specific protease 1 (Homo sapiens), Q9P0U3. recombinant SENP1 catalytic domain, CyPet-SUMO1-YPet FRET cleavage. inhibition, % at 10 µM. actives 0.21% (n = 360,000). AID 624204, 2012;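 active means inhibition at least 30% at 10 µM, raw YFP signal under a set limit, fluorescence ratio 0.5 to 1.5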;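 further: 0% = enzyme with DMSO and 100% = no enzyme wells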
Target sequence (Q9P0U3 419-644 limits assumed): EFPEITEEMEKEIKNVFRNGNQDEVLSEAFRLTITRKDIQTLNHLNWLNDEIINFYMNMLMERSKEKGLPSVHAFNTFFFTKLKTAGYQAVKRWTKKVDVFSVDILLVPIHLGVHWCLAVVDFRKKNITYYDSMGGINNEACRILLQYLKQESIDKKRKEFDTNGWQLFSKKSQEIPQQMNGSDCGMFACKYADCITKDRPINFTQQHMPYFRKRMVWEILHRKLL
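Test system: recombinant human SENP1 catalytic domain, His6-tagged / Medium: pH 8 Tris buffer with EDTA, NaCl, BME, BSA, NP40, catalase / Also added: SUMO1 FRET substrate flanked by Cypet and Ypet, 25 nM / Times: 50 min reaction at room temperature / Signal: FRET, CFP and YFP emission / Control set: no-enzyme low control and enzyme-plus-DMSO high control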
FAS-TE inh: FAS thioesterase domain inhibitors, primary screen, biochemical, fluorescence intensity, uHTS | inhibition, % at 15 µM | recombinant FAS-TE, OMFH fluorogenic substrate, fluorescence endpoint | AID 602261, 2012 | actives 0.67% (n = 360,000);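 active means compounds whose normalised, plate-corrected inhibition of enzyme fluorescence in the single-dose primary screen is 50% or more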;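 further: 0% = DMSO with enzyme and 100% = substrate without enzyme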
GRIN3A LBD mod: binders of NR3A ligand-binding domain, primary screen, biophysical, differential scanning fluorimetry, uHTS | actives 2.5% (n = 340,000) | AID 1259313, 2017 | Glutamate receptor ionotropic, NMDA 3A (GRIN3A) ligand-binding domain | NR3A LBD differential scanning fluorimetry, Tm shift; 0% = protein alone, 100% = glycine-bound protein | Tm shift relative to glycine control, % at 25 µM;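 active means melting temperature shift of at least 10% of the positive control shift, at one fixed dose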
Arr-AP2 CP1: inhibitors of arrestin peptide binding to AP2, confirmation, biochemical, cherry pick 1, flow cytometry beads; GST-AP2 beads, FITC arrestin peptide binding; GST-fused beta2-adaptin appendage, R879A mutant; shares compounds with Arr AP2 block; actives 2% (n = 1,300); inhibition, % at 10 µM;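 active means inhibition above a set limit, roughly 3 SD of non-fluorescent compound noise, cut at about 38% in these data; inactive means inhibition at or below that limit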;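 further: loss of bead fluorescence from 50 nM FITC arrestin peptide bound to appendage; 0% = negative control wells and 100% = excess unlabelled arrestin peptide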
GST GSH counter: GST-fluorescein capture on glutathione beads, confirmation, artefact control for arrestin-AP2 inhibitor project, biochemical, cherry pick 1, flow cytometry | GST-fluorescein binding to GSH beads, fluorescence, counter-screen | shares compounds with Arr AP2 block | inhibition, % at 10 µM | AID 588338, 2011 | actives 2% (n = 1,300);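 active means inhibition above 50%, about 3 SD of the inhibition seen with non-fluorescent compounds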;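 further: fluorescein maleimide labelled GST captured on 4 micron glutathione beads; higher means more loss of bead fluorescence from quenching or blocked binding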
Starred values were filed as active, the others as inactive; . = not tested or not shown.

SMILES	H9c2 protect	iPSC survival up	Arr AP2 block	SENP1 FRET inh	FAS-TE inh	GRIN3A LBD mod	Arr-AP2 CP1	GST GSH counter
COCCCn1c(C)nnc1SCC(=O)NCc1ccco1	4	1	55*	-2	-5	0	6	0
COc1ccc(C2=NCN(c3ccc(C)cc3)C(=S)N2)cc1	0	4	80*	0	3	-2	3	-12
CC(O)(c1ccc(F)c(F)c1)c1nc(-c2cc3ccccc3o2)cs1 (centres undefined)	-9	2	.	1	42	.	.	.
Nc1ncc(Br)cc1S(=O)(=O)Nc1ccccc1F	-4	0	58*	2	-6	1	3	-11
Cc1ccc(S(=O)(=O)N2CCCC(C(=O)NC3CCCC3)C2)cc1Cl (centres undefined)	2	0	57*	2	2	-3	-10	0
Cc1cccc2c1c1ccc3c(c1n2C)C(=O)C=CC3=O	-22	8	67*	22	33	-12	49*	0
O=C(NCC1CCCO1)c1ccc(-c2ccccc2Cl)o1 (centres undefined)	-5	0	62*	0	-3	-1	1	-7
COCCNC(=O)C1(C)CCN(Cc2noc(-c3c(C)noc3C)n2)C1 (centres undefined)	-2	-1	.	0	-5	.	.	.
CCN(CC)S(=O)(=O)c1cccc(-c2nn(-c3ccccc3)cc2/C=C(\C#N)C(=O)NCc2ccco2)c1	6	2	1	-2	16	2	.	.
C/C(=N/NC(=O)c1ccccn1)c1c[nH]c2ccccc12	-6	-1	0	-2	-3	4	.	.
COC(=O)c1sc2ccccc2c1NC(=O)c1ccc(S(=O)(=O)N2CCC(C)CC2)cc1	-1	-1	0	2	32	-1	.	.
N#C/C(=C\c1ccc(C(=O)O)cc1)c1ccccn1	5	2	-7	0	-6	0	.	.
CCOc1cc2c(c3c1C(c1ccccc1)N(S(=O)(=O)c1ccc(C)cc1)C3)C(=O)C=CC2=O (centres undefined)	-15	-1	.	4	42	.	.	.
O=C(CN1CCN(CC(=O)Nc2ccc3c(c2)OC2(CCCCC2)O3)CC1)Nc1cccc(F)c1	2	-1	20	-3	30	-7	.	.
CCCCn1c(N)c(N(CCOC)C(=O)COC(=O)COc2ccccc2C#N)c(=O)[nH]c1=O	-1	0	56*	-2	-6	-1	19	3
COc1cc(/C=C2/SC(=S)N(Cc3ccccc3)C2=O)cc(Cl)c1O	-16	0	29	84	-128	9	.	.
COc1ccc(-c2nc(CN3CCN(C(=O)c4ccco4)CC3)c(C)o2)c(OC)c1C	-4	0	54*	-3	-5	-1	-8	-2
O=S(=O)(c1ccccc1)n1cc(-c2cccc3nccn23)c2ccccc21	-22	0	.	-42	7	.	.	.
CCOC(=O)c1sc(N)nc1-c1ccccc1	-4	0	17	1	-2	-1	.	.
COc1cccc(-c2c(C(=O)N/N=C/c3ccc(C)o3)nnn2-c2nonc2N)c1	9	0	7	2	-2	3	.	.
Cc1ccc(-c2nnc(SCC(=O)N/N=C/c3ccccc3C(=O)O)n2C2CCCCC2)cc1	-4	0	68*	3	-4	-1	4	-5
O=C(NCc1ccc2c(c1)OCO2)Nc1cccc(Cl)c1	-4	0	4	0	29	-5	.	.
O=c1c2cnn(-c3ccccc3)c2ncn1Cc1ccccc1	-12	-2	5	3	3	1	.	.
CC1(C(=O)N2CCCCC2)CCN1C(=O)c1ccccc1CCc1ccccc1 (centres undefined)	12	3	.	-1	-3	.	.	.
COc1ccc(CN2C[C@@H](CO)O[C@@H](n3cnc4c(NCc5ccco5)ncnc43)C2)cc1	0	2	.	-3	-6	.	.	.
SMILES	H9c2 protect	iPSC survival up	Arr AP2 block	SENP1 FRET inh	FAS-TE inh	GRIN3A LBD mod	Arr-AP2 CP1	GST GSH counter
COc1ccc(C(C)(O)c2nc(-c3ccccc3C)cs2)cc1 (centres undefined)	-1	-2	.	1	11	.	.	.
O=C(NCc1ccccc1Cl)c1cnccn1	5	0	21	3	-3	-4	.	.
CCCNC(=O)[C@@H]1CCCN1C(=O)C1CCN(S(=O)(=O)c2ccc(C)cc2)CC1	-1	0	54*	2	-8	0	5	-2
CCOc1ccc(N(CC(=O)NCCSc2ccccn2)S(=O)(=O)c2ccc(Cl)cc2)cc1	3	2	2	-2	24	-5	.	.
Clc1ccc(-c2csc(N/N=C/c3ccc4c(c3)OCO4)n2)cc1	-4	2	79*	-8	11	-2	-2	1
O=[N+]([O-])c1cccc(CON=Cc2cc(Cl)ccc2O)c1	-11	-4	.	-3	34	.	.	.
O=[N+]([O-])c1ccc(S(=O)(=O)Nc2ccc(-c3ccc(N4CCOCC4)nn3)cc2)cc1	5	0	18	2	16	-6	.	.
Cc1ccc(S(=O)(=O)N2C[C@H]3N(C(=O)OC(C)C)N(C(=O)OC(C)C)C[C@H](OC(=O)NCc4ccco4)[C@@]3(O)C2)cc1	3	-2	.	2	0	.	.	.
COc1cccc(-c2nnc3sc(-c4cccs4)nn23)c1	8	1	3	0	6	4	.	.
Cn1nnnc1NCc1ccc(Cl)cc1	5	-1	57*	5	-6	1	-1	-10
